Source: ChEMBL document CHEMBL1123210, “Cycloheximide analogues as potential anticonvulsants” (J Med Chem, 1986)
Active and inactive are the calls of the source.

Legend:
Mus musculus [1] = assay: Compound was tested for subcutaneous pentylenetetrazole seizure test in mice after administration intraperitoneally at 0.5 hr; IA is Inactive; format: functional, organism-based
Mus musculus [2] = assay: Inhibition of subcutaneous pentylenetetrazole induced seizures in mice 4 hr following i.p. administration; Inactive.; format: functional, organism-based
Mus musculus [3] = assay: Compound was tested for maximal electroshock seizure test in mice 0.5 hr after administration; IA is Inactive; format: functional, organism-based
Mus musculus [4] = assay: Inhibition of maximal electroshock induced seizures in mice 4 hr after administration; Inactive.; format: functional, organism-based
Mus musculus [5] = assay: Number of mice exhibiting toxicity out of four (4) mice in repeated subcutaneous pentylenetetrazole seizure test was measured by using rotarod test; format: organism-based; settings: in vivo
In short: (§1)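 Neurotoxicity was scored in the rotorod test in mice given doses up to 600 mg/kg. The value is the number of animals out of four showing toxicity. It was recorded for both the initial screen and the repeat pentylenetetrazol screen.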

Mus musculus [6] = species: Mus musculus; assay: Number of mice exhibiting toxicity out of four (4) mice was measured by using rotarod test.; format: organism-based; settings: in vivo; in short: as §1
Mus musculus [7] = assay: (§2) Compound was tested for subcutaneous pentylenetetrazole seizure test in mice after administration intraperitoneally at 0.5h.; format: functional
Mus musculus [8] = assay: (§3) Compound was tested for the lowest dose which protected half of the mice in pentylenetetrazole seizure test 0.5 hr after ip administration of the compound; format: functional
In short: (§4)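 This was a repeat of the subcutaneous pentylenetetrazol screen in mice (85 mg/kg s.c.). Endpoint was prevention of clonic seizures, four animals per dose at 30, 100, 300 or 600 mg/kg. The value is the lowest dose at which at least half of the four animals were protected.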

Mus musculus [9] = assay: (§5) Compound was tested for maximal electroshock seizure test in mice 0.5 hr after administration.; format: functional
Mus musculus [10] = assay: (§6) Compound was tested for subcutaneous pentylenetetrazole seizure test in mice after administration intraperitoneally at 4h.; format: functional
Mus musculus [11] = assay: (§7) Compound was tested for the lowest dose which protected half of the mice in pentylenetetrazole seizure test 4 hr after ip administration of the compound; format: functional; in short: as §4
Mus musculus [12] = assay: (§8) Compound was tested for maximal electroshock seizure test in mice 4 hr after administration; IA is Inactive; format: functional, organism-based
Mus musculus [13] = assay: as §5; format: functional; remark: listed apart in the source
In short: (§9)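 Mice, four per dose level, screened at 30, 100, 300 and 600 mg/kg and read at 0.5 h and 4 h after dosing. End point is prevention of tonic hindlimb extension after maximal electroshock. Activity is the lowest dose at which at least one of four animals is protected.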

Mus musculus [14] = assay: as §8; format: functional, organism-based; in short: as §9; remark: listed apart in the source
Mus musculus [15] = assay: as §2; format: functional; remark: listed apart in the source
In short: (§10)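 Mice, four per dose level, screened at 30, 100, 300 and 600 mg/kg and read at 0.5 h and 4 h after dosing. End point is prevention of minimal threshold (clonic) seizures induced by pentylenetetrazol 85 mg/kg sc. Activity is the lowest dose at which at least one of four animals is protected.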

Mus musculus [16] = assay: as §6; format: functional; in short: as §10; remark: listed apart in the source
Mus musculus [17] = assay: as §3; format: functional; remark: listed apart in the source
In short: (§11)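 Repeat pentylenetetrazol screen (85 mg/kg sc, clonic seizure end point) in four mice per dose, at 30, 100, 300 and 600 mg/kg, read at 0.5 h and 4 h. The value is the lowest dose at which at least half of the four animals were protected. A few cases were rescreened at 100, 250, 450 and 600 mg/kg or used only three animals.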

Mus musculus [18] = assay: as §7; format: functional; in short: as §11; remark: listed apart in the source

In the case of `C[C@H]1CC(C(=O)CC2CC(=O)NC(=O)C2)C(=O)[C@@H](C)C1` (some centres not stated), the scMet (Mus musculus [1]) is reported as “inactive”, the scMet (Mus musculus [2]) is reported as “inactive” and the MES (Mus musculus [3]) is reported as “inactive”. The MES (Mus musculus [4]) was “inactive”.
`C[C@H]1CCC(=O)C(C(=O)CC2CC(=O)N(C)C(=O)C2)C1` (some centres not stated) was tested, and the scMet (Mus musculus [1]) was “inactive”, the scMet (Mus musculus [2]) was “inactive” and the MES (Mus musculus [3]) was “inactive”. The MES (Mus musculus [4]) was “inactive”.
Compound `C[C@H]1CCCC(C(=O)CC2CC(=O)NC(=O)C2)C1=O` (some centres not stated) has a Toxicity (Mus musculus [5]) of 0, a Toxicity (Mus musculus [6]) of 0 and a scMet (Mus musculus [7]) of 300 mg/kg. The scMet (Mus musculus [2]) was “inactive”, the MES (Mus musculus [8]) was 100 mg/kg and the MES (Mus musculus [3]) was “inactive”. For the same compound, the MES (Mus musculus [4]) was “inactive”.
Work on `C[C@@H]1CCC(=O)C(C(=O)CC2CC(=O)NC2=O)C1` (some centres not stated) yielded a Toxicity (Mus musculus [5]) of 1, a Toxicity (Mus musculus [6]) of 2 and a scMet (Mus musculus [7]) of 600 mg/kg. The scMet (Mus musculus [2]) was “inactive”, the scMet (Mus musculus [8]) was 600 mg/kg and the MES (Mus musculus [9]) was 600 mg/kg. For the same compound, the MES (Mus musculus [4]) was “inactive”.
In the case of `CN1C(=O)CC(CC(=O)C2CCCCC2=O)CC1=O` (stereo in doubt; 2e), the scMet (Mus musculus [1]) is reported as “inactive”, the scMet (Mus musculus [2]) is reported as “inactive” and the MES (Mus musculus [3]) is reported as “inactive”. For the same compound, the MES (Mus musculus [4]) was “inactive”.
For `C[C@H]1CC([C@H](O)CC2CC(=O)N(Cc3ccccc3)C(=O)C2)[C@@H](O)[C@@H](C)C1` (some centres not stated), the scMet (Mus musculus [1]) was “inactive”, the scMet (Mus musculus [2]) was “inactive” and the MES (Mus musculus [3]) was “inactive”. For the same compound, the MES (Mus musculus [4]) was “inactive”.
`C[C@H]1CC([C@H](O)CC2CC(=O)NC(=O)C2)[C@@H](O)[C@@H](C)C1` (some centres not stated) was tested, and the Toxicity (Mus musculus [5]) was 0, the Toxicity (Mus musculus [6]) was 1 and the scMet (Mus musculus [7]) was 100 mg/kg. The scMet (Mus musculus [10]) was 600 mg/kg, the scMet (Mus musculus [8]) was 100 mg/kg and the scMet (Mus musculus [11]) was 600 mg/kg. The MES (Mus musculus [3]) was “inactive” and the MES (Mus musculus [4]) was “inactive”.
For `CC1CCCC(C(=O)CC2CC(=O)N(C)C(=O)C2)C1=O` (stereo in doubt; 2g), the MES (Mus musculus [9]) was 600 mg/kg and the MES (Mus musculus [4]) was “inactive”.
`C[C@H]1CCCC([C@H](O)CC2CC(=O)N(C)C(=O)C2)[C@H]1O` (some centres not stated) was tested, and the Toxicity (Mus musculus [6]) was 0, the MES (Mus musculus [12]) was “inactive” and the scMet (Mus musculus [1]) was “inactive”. For the same compound, the scMet (Mus musculus [2]) was “inactive” and the MES (Mus musculus [9]) was 600 mg/kg.
For `CN1C(=O)CC(C[C@@H](O)C2CCCC[C@@H]2O)CC1=O` (some centres not stated), the scMet (Mus musculus [1]) was “inactive”, the scMet (Mus musculus [2]) was “inactive” and the MES (Mus musculus [3]) was “inactive”. For the same compound, the MES (Mus musculus [4]) was “inactive”.
For `C[C@@H]1CC([C@H](O)CC2CC(=O)NC(=O)C2)C(=O)[C@@H](C)C1` (some centres not stated), the MES (Mus musculus [13]) was 600 mg/kg, the MES (Mus musculus [14]) was “inactive” and the scMet (Mus musculus [15]) was 100 mg/kg. The scMet (Mus musculus [16]) was 300 mg/kg, the scMet (Mus musculus [17]) was 100 mg/kg and the scMet (Mus musculus [18]) was 300 mg/kg. The Toxicity (Mus musculus [5]) was 0 animals and the Toxicity (Mus musculus [6]) was 1.
